Shown are actives, neighbours in structure and some others; about 2.2% of the full set was active somewhere.
DAGLB inh: diacylglycerol lipase beta (human) inhibition | Q8NCG7 | HEK293T DAGLB membrane lysate, EnzChek fluorogenic substrate | inhibition, % at 5.17 µM | 340,000 tested, 0.059% active; in the data active = inhibition above about 34%
NS3 helicase inh: HCV NS3 helicase inhibition. NS3 helicase DNA unwinding, Cy5 molecular beacon fluorescence. 290,000 tested, 0.56% active. inhibition, % at 10.9 µM;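 active = inhibition above the mean of all tested compounds plus 3 SD, set per campaign, cut at about 35% in these data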
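test system = hepatitis C virus NS3 helicase domain fragment enzyme | reagent = annealed dual-labelled DNA beacon duplex, ATP-started | times = 1 h at 25 °C | detection = Cy5 fluorescence, 0 and 60 min reads | read-out basis = percent inhibition from t60/t0 fluorescence ratio | control set = DMSO and thioflavine S | replication = one well per compound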
HCV core dimer: blocks dimerization of HCV core protein. TR-FRET GST/Flag-core106 dimerization, 1536-well. inhibition, % at 5 µM. 300,000 tested, 0.33% active;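 active = inhibition above the mean of all tested compounds plus 3 SD, set per screening campaign, cut at about 45% in these data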
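Test system: GST/Flag-tagged HCV core106 proteins; Medium: KF-containing HEPES buffer, pH 7.45, DTT, CHAPS, BSA; Times: compound-protein-antibody incubation 4 h at 22.5 °C; Detection: TR-FRET 671 and 617 nm emission; Benchmarks: wells lacking GST-core106 and wells with excess unlabelled core106.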
GPR7 antag: human neuropeptides B/W receptor 1 antagonism | P48145 | inhibition, % at 4.4 µM | AID 1861 | 290,000 tested, 1.1% active | GPR7-expressing cells, fluorescence antagonist assay; in the data active = inhibition above about 16%, passing the limit was not always enough;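 note: cells stimulated with the agonist NPW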
GRK2 aptamer HTS: blocks RNA aptamer binding to human GRK2 | P25098 | bead flow cytometry, FAM-aptamer displacement from GRK2 | inhibition of aptamer binding, % at 10 µM | 330,000 tested, 0.59% active;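 active = inhibition of aptamer binding above 40%, roughly 3 SD of noise, on plates passing a quality check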;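 note: median bead fluorescence of bound FAM aptamer so fluorescent compounds give negative values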
DNA FID counter: displaces DNA intercalator in HCV helicase counter-screen; inhibition, % at 7.9 µM; 290,000 tested, 0.17% active; DNA fluorescent intercalator displacement, fluorescence; in the data active = inhibition above about 37%;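 note: higher means more ethidium bromide displaced from hairpin DNA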
GPR7 antag conf: confirmation of human GPR7 antagonists | GPR7-expressing cells, calcium fluorescence antagonist mode | inhibition, % at 4.4 µM | shares compounds with GPR7 antag | 2,400 tested, 52% active; in the data active = inhibition above about 24%;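 note: stimulated with the GPR7 agonist NPW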
MCHR1 antag: antagonizes human MCHR1, a GPR7 antagonist counter-screen; 2,400 tested, 62% active; AID 2148; MCHR1-expressing cells, fluorescence antagonist assay; inhibition, % at 4.4 µM; shares compounds with GPR7 antag; in the data active = inhibition above about 22%
Hits are given with their value.

How did Cn1cnnc1SCc1ccccc1 do in these assays?
DAGLB inh: inactive; NS3 helicase inh: inactive; HCV core dimer: inactive; GPR7 antag: inactive; GRK2 aptamer HTS: inactive; DNA FID counter: inactive

Results for CC(C)CC1NC(=O)N(CC(=O)Nc2ccc3c(c2)OCCO3)C1=O (centres undefined) ?
DAGLB inh: inactive; GRK2 aptamer HTS: inactive

What do the screens show for `O=C1NNC(c2ccccc2)=N/C1=C\c1ccccc1`?
DAGLB inh: inactive; NS3 helicase inh: inactive; HCV core dimer: inactive; GPR7 antag: inactive; GRK2 aptamer HTS: inactive; DNA FID counter: inactive

Results for CC(=O)c1ccc(S(=O)(=O)N2CCN(c3ccccc3F)CC2)cc1 ?
DAGLB inh: inactive; NS3 helicase inh: inactive; HCV core dimer: inactive; GPR7 antag: 25; GRK2 aptamer HTS: inactive; DNA FID counter: inactive; GPR7 antag conf: 25; MCHR1 antag: 23

What do the screens show for `COc1ccc(CCNC(=O)CCS(=O)(=O)c2ccc3c(c2)NC(=O)CO3)cc1OC`?
DAGLB inh: inactive; NS3 helicase inh: inactive; HCV core dimer: inactive; GPR7 antag: inactive; GRK2 aptamer HTS: inactive; DNA FID counter: inactive

What do the screens show for `NS(=O)(=O)c1ccc(CNc2nc(-c3cccnc3)nc3ccccc23)cc1`?
DAGLB inh: inactive; NS3 helicase inh: inactive; HCV core dimer: inactive; GPR7 antag: inactive; GRK2 aptamer HTS: inactive; DNA FID counter: inactive

How did CC1CC(C)CN(C(=O)c2ccc(S(=O)(=O)N3CC(C)CC(C)C3)cc2)C1 (centres undefined) do in these assays?
DAGLB inh: inactive; NS3 helicase inh: inactive; HCV core dimer: inactive; GPR7 antag: 25; GRK2 aptamer HTS: inactive; DNA FID counter: inactive; GPR7 antag conf: 24; MCHR1 antag: 23

How did Cc1cccc(N(CC(=O)NC2CCCCC2)C(=O)CCCC(=O)Nc2ccccn2)c1C do in these assays?
DAGLB inh: inactive; NS3 helicase inh: inactive; HCV core dimer: inactive; GPR7 antag: 29; GRK2 aptamer HTS: inactive; DNA FID counter: inactive; GPR7 antag conf: inactive; MCHR1 antag: inactive

How did COc1ccc(NC(=S)N(Cc2ccc(C)cc2)Cc2ccccn2)cc1 do in these assays?
DAGLB inh: inactive; NS3 helicase inh: inactive; HCV core dimer: inactive; GPR7 antag: 25; GRK2 aptamer HTS: inactive; DNA FID counter: inactive; GPR7 antag conf: inactive; MCHR1 antag: inactive

Results for COC(=O)CSc1nc2ccc(NC(=O)CSc3nnnn3Cc3ccccc3)cc2s1 ?
DAGLB inh: inactive; NS3 helicase inh: inactive; HCV core dimer: inactive; GPR7 antag: 37; GRK2 aptamer HTS: inactive; DNA FID counter: inactive; GPR7 antag conf: 64; MCHR1 antag: 55

How did O=C(/C=C/Nc1ccc(F)cc1)c1ccc(Br)cc1 do in these assays?
DAGLB inh: inactive; NS3 helicase inh: inactive; HCV core dimer: inactive; GPR7 antag: inactive; GRK2 aptamer HTS: inactive; DNA FID counter: inactive

Results for CN1CCC(NCCC(c2ccc(F)cc2)c2ccc(Cl)cc2)CC1 (centres undefined) ?
DAGLB inh: inactive; NS3 helicase inh: inactive; GPR7 antag: 46.7; GRK2 aptamer HTS: inactive; DNA FID counter: 42.0; GPR7 antag conf: 42.8; MCHR1 antag: 40.8

How did O=C(COC(=O)c1cnccn1)c1ccc(Cl)cc1 do in these assays?
DAGLB inh: inactive; NS3 helicase inh: inactive; HCV core dimer: inactive; GPR7 antag: inactive; GRK2 aptamer HTS: inactive; DNA FID counter: inactive

What do the screens show for `CCOC(=O)c1cc2ccccc2n1CCN(CC)CC`?
DAGLB inh: inactive; NS3 helicase inh: inactive; HCV core dimer: inactive; GPR7 antag: 31; GRK2 aptamer HTS: inactive; DNA FID counter: inactive; GPR7 antag conf: inactive; MCHR1 antag: inactive

How did CCc1ccc([C@@H]2C[C@H]3CN(Cc4ccccc4OC)C(=O)[C@]34CCCN24)cc1 do in these assays?
DAGLB inh: inactive; NS3 helicase inh: inactive; HCV core dimer: inactive; GPR7 antag: 24; GRK2 aptamer HTS: inactive; DNA FID counter: inactive; GPR7 antag conf: inactive; MCHR1 antag: inactive

Results for CC1CCN(C(=O)c2[nH]cnc2C(=O)N2CCN(c3ccccc3)CC2)CC1 ?
DAGLB inh: inactive; GRK2 aptamer HTS: inactive
